dFosB act = activators of delta FosB homodimer, primary screen, biochemical, fluorescence polarization, TAMRA-CDK5 oligo, single point; AID 493131, 2011; Protein FosB (Mus musculus), P13346; hit rate 0.99% among 340,000; purified delta FosB; percent of positive-control signal above neutral wells; activation, % at 25 µM;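 active = mean activation above about 17%, with every replicate also reaching it, limit read from the data, passing the limit was not always enough; inconclusive = only one of the two conditions met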
Target sequence (P13346 whole entry, looked up): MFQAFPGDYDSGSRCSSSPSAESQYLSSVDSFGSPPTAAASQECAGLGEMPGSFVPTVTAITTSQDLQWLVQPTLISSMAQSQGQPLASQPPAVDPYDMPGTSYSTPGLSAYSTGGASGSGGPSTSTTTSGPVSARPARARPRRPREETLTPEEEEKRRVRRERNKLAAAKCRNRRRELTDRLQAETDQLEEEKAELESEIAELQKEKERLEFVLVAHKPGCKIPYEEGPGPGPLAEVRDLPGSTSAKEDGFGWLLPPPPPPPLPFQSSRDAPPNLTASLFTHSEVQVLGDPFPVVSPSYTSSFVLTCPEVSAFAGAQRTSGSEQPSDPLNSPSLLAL
SR-BI HDL uptake = inhibitors of SR-BI mediated HDL lipid uptake, primary screen, ldlA[mSR-BI] cells, fluorescence, single point; Scavenger receptor class B member 1 (Mus musculus), Q61009; ldlA[mSR-BI] CHO cells, DiI-HDL uptake fluorescence, 3 h; inhibition, % at 12.5 µM; hit rate 0.96% among 320,000; AID 488896, 2010;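 active = mean replicate inhibition of at least 70% and a set share of replicates each scoring 70 or more; inconclusive = meets just one of the two criteria; inactive = fails both criteria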
CDK5 inh = inhibitors of human CDK5/p35 kinase, primary screen, biochemical, single concentration; Cyclin-dependent kinase 5 (Homo sapiens) + Cyclin-dependent kinase 5 activator 1 (Homo …; Recombinant CDK5/p35, ADP-Glo luminescence, 60 min; inhibition, % at 10 µM; hit rate 0.01% among 330,000; AID 488839, 2010;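 active = highest replicate inhibition of at least 50% and at least 75% of replicates reaching 50%; inconclusive = only one of the two criteria met; inactive = both criteria failed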
SR-BI DiI-HDL act = activators of SR-BI mediated DiI-HDL uptake, primary screen, ldlA[mSR-BI] CHO cells, DiI fluorescence | 3 h; 100 = double the neutral-control signal | activation, % at 12.5 µM | hit rate 0.096% among 320,000;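 active = mean replicate activation of at least 60% and every replicate at or above 60%; inconclusive = mean or all-replicate condition met, but not both; inactive = mean below 60% and not all replicates reaching 60%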
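System: LDL receptor-deficient CHO ldlA cells overexpressing murine SR-BI | Timing: 3 h uptake period with compound, 37 °C | Medium: HEPES-buffered (25 mM, pH 7.4) F12 plus 0.5% BSA | Dosing: Single-point compound dose | Signal: Bottom-read fluorescence, 550/595 nm | Read-out: Retained DiI signal reflecting DiI-HDL uptake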
Of the large screens only hits and unclear results are named; the others gave an inactive call. Only some compounds are listed: those with a hit (about 2% of all), similar ones and a draw of the others.

COc1ccc(C(=O)Nc2sc3c(c2C#N)CCN(C(C)=O)C3)cc1	SR-BI HDL uptake 76
Cc1ccc(NS(=O)(=O)c2cc([N+](=O)[O-])ccc2NNC(=S)Nc2cccc(Cl)c2)c(C)c1	SR-BI HDL uptake 95
Cc1nc2ccc(C(=O)N/N=C/c3cc([N+](=O)[O-])ccc3O)cc2[nH]1	SR-BI HDL uptake 106
CCCCc1ccc(NC(=O)CSc2nc(=O)n(CCN(CC)CC)c3c2CCC3)cc1	none
CC(=O)c1cccc(NC(=O)NNC(=O)c2ccc3ccccc3c2)c1	none
CCN(CC)c1ccc(/C=N/NC(=O)c2ccoc2C)c(O)c1	SR-BI HDL uptake 100.1
O=C(/C=C/c1ccccc1)Nc1ccc2c(c1)C(=O)NC2=O	none
COc1ccc(-n2cc(-c3ccccc3)c3c(N4CC(C)OC(C)C4)ncnc32)cc1 (stereo not drawn)	SR-BI HDL uptake 75.9
Cc1ccccc1C(N)c1ccncc1 (stereo not drawn)	none
N#Cc1ccccc1NC(=O)CNc1ccccc1N1CCCCC1	SR-BI HDL uptake 81
CCc1cc2cc(C)c(C)cc2nc1SCC(=O)NNC(=O)c1ccco1	SR-BI HDL uptake 75
CCN(CC)CCCNC(=O)CSc1nc(-c2ccc(F)cc2)cc(C(F)(F)F)n1	SR-BI HDL uptake 85.7
Cc1cc(C)c(S(=O)(=O)N2CCOC2CNC(=O)C(=O)NCCc2c[nH]c3ccccc23)c(C)c1 (stereo not drawn)	SR-BI DiI-HDL act 196.4
Oc1ccc(C2Nc3cccc4cccc(c34)N2)c(O)c1	SR-BI HDL uptake 91
Cc1cc(C)nc(SCc2ccc(C(=O)N/N=C/c3cccc(O)c3O)cc2)n1	SR-BI HDL uptake 92.7
Cc1cc(C)n(Cc2ccc(C(=O)N/N=C/c3ccc(-c4ccc([N+](=O)[O-])cc4)o3)o2)n1	SR-BI HDL uptake 103.5
CCCCC(=O)N/N=C/c1ccc(-c2ccc([N+](=O)[O-])cc2)o1	none
CCN(CC)c1ccc(/C=N/NC(=O)c2nnn(-c3nonc3N)c2C(C)C)c(O)c1	SR-BI HDL uptake 132.6
CC(C)CCNc1nc(-c2ccco2)c2c(c1C#N)CCCC2	none
CN(Cc1ccc(F)cc1)C(=O)CNC(=O)c1ccc2c(c1)OCO2	none
CC1CCN(Cc2c(C(=O)N/N=C/c3ccccc3O)nnn2-c2nonc2N)CC1	dFosB act 20.9
COc1ccccc1CNC(=O)C(NS(=O)(=O)c1ccc2c(c1)OCCO2)C(C)C (stereo not drawn)	dFosB act 28.2
O=C(C[n+]1ccc(CCSc2ccc(F)cc2)cc1)c1ccccc1	dFosB act 85.3
N#CC(C#N)=C1c2cc(S(=O)(=O)NCCO)ccc2-c2ccc(S(=O)(=O)NCCO)cc21	SR-BI DiI-HDL act 197.2
Cc1ccnc(NC(=O)c2cccc(NC(=O)c3ccc(Cl)cc3)c2)c1	SR-BI HDL uptake 89.1
Cc1cc(CNC(=O)c2cccc3c2C(=O)c2ccc(-c4ccc(F)cc4OCc4ccccc4)cc2S3(=O)=O)c(C(F)(F)F)o1	SR-BI HDL uptake 90.1
Cn1c(SCc2cccc(C(F)(F)F)c2)nnc1-c1ccco1	SR-BI DiI-HDL act 164.0
CCN(CC)CCNC(=O)c1ccc(NC(=O)Nc2cccc3ccccc23)cc1	none
Cc1cccc(C(=O)NCCNc2nc3cc(C)c(C)cc3cc2C)c1	none
Cc1ccc(NC(=O)CN2C(=O)N/C(=C/c3ccc(N4CCOCC4)cc3)C2=O)cc1	none
COc1ccc(C2C(C#N)=C(N)Oc3cc(O)ccc32)cc1C (stereo not drawn)	SR-BI HDL uptake 81.4
COc1ccccc1CCNC(=O)c1ccc2nc[nH]c2c1	none
Cc1ccc(CNCC(=O)Nc2cccc(S(=O)(=O)NC3=NCCCCC3)c2)cc1	none
O=C(CCCSc1nc2ccccc2c(=O)[nH]1)c1ccc(F)cc1	none
CC(C)(C)c1ccc(C(=O)NCC(=O)NCc2ccccn2)cc1	none
COc1ccc(-c2cc(C(F)(F)F)n3nc(C(=O)Nc4c(C)n(C)n(-c5ccccc5)c4=O)c(Cl)c3n2)cc1	SR-BI HDL uptake 79
CCOc1ccc(-n2cc(-c3ccccc3)c3c(N4CCOCC4)ncnc32)cc1	SR-BI HDL uptake 81.5
O=c1c2sc3ccccc3c2[nH]c(=S)n1CCN1CCOCC1	SR-BI DiI-HDL act 71
O=C(N/N=C/c1cc([N+](=O)[O-])ccc1O)c1cccc2ccccc12	SR-BI HDL uptake 129
Cc1ccc(S(=O)(=O)N2C(=O)C(c3ccccc3)SC2=Nc2ccccc2)cc1 (stereo not drawn)	dFosB act 43
CCN(CC(=O)Nc1ccccc1C(F)(F)F)C(=O)CSCc1ccc(C)cc1	none
CCOc1ccc(C(=O)Nc2cccc(-c3cc4ccccc4oc3=O)c2)cc1[N+](=O)[O-]	SR-BI HDL uptake 80
COC(=O)c1cc(S(=O)(=O)NC2CCC(C)CC2)cn1C (stereo not drawn)	none
CCc1cc2cccc(C)c2nc1SCC(=O)NNC(=O)c1ccco1	none
C=CC[C@H](CC(=O)NCCO)C(=O)N[C@H](COC(=O)[C@H](CC=C)CC(=O)OC(C)(C)C)c1ccccc1	none
COc1cccc(/C=N/N2CCN(C3c4ccccc4-c4ccccc43)CC2)c1O	SR-BI HDL uptake 71.6
O=C(CSc1nc2ccccc2[nH]1)NC1CCCc2ccccc21 (stereo not drawn)	none
Cc1cc(=O)n2nc(N3CCC(C(=O)NCc4cccc(Cl)c4)CC3)sc2n1	none
O=S(=O)(c1ccc(SCCOc2cccc(Br)c2)nc1)N1CCCC1	none
Cc1ccc(C(=O)OCC(=O)N2c3ccccc3NC(=O)C2(C)C)cc1S(=O)(=O)N1CCCCC1	SR-BI HDL uptake 84.1
COc1cccc(NC(=O)NC2(C(F)(F)F)Oc3ccccc3O2)c1	none (no result: CDK5 inh)
COc1ccc2cc(-c3cc(C(=O)OCC(=O)Nc4c(C)n(C)n(-c5ccccc5)c4=O)c4ccccc4n3)ccc2c1	SR-BI HDL uptake 76
C[C@H](CO)N1C[C@H](C)[C@@H](CN(C)S(C)(=O)=O)Oc2c(NC(=O)c3ccncc3)cccc2C1=O	none
COc1ccc(-c2sc3ccc(N4CCOCC4)cc3c2C#Cc2ccsc2)cc1	SR-BI HDL uptake 90.1
COc1ccc(CNC(=O)C2CCN(S(=O)(=O)c3ccc(Br)s3)CC2)cc1	none (no result: SR-BI HDL uptake, SR-BI DiI-HDL act)
COc1ccc(NC(=S)NNc2ccc([N+](=O)[O-])cc2S(=O)(=O)Nc2ccc(C)cc2C)cc1	SR-BI HDL uptake 77
O=C(O)c1cc(-c2cccnc2)nc2ccc(Br)cc12	none
COc1ccccc1NC(=O)Nc1nnc(Cc2ccccc2F)s1	none
Cc1nc2ccc(C(=O)N/N=C/c3ccccc3O)cc2[nH]1	none
COc1ccc(S(=O)(=O)NC(C)C(=O)NCc2ccc3c(c2)OCO3)cc1OC (stereo not drawn)	none
COc1cccc(-c2cc(C(F)(F)F)n3nc(C(=O)Nc4c(C)n(C)n(-c5ccccc5)c4=O)cc3n2)c1	SR-BI HDL uptake 78
COc1ccc(-c2cc(C(=O)Nc3c(C)n(C)n(-c4ccccc4)c3=O)c3ccccc3n2)cc1	none (no result: SR-BI HDL uptake, SR-BI DiI-HDL act)
Cc1nnn(-c2nonc2N)c1C(=O)N/N=C/c1ccccc1O	dFosB act 104.0
CN(CCc1ccccc1)C(=O)c1cccc(NC(=O)Cc2cccc(NC(=O)C3CCCN(C(=O)c4ccccc4)C3)c2)c1 (stereo not drawn)	none
O=C(CNC(=O)c1ccccc1)N=Nc1c(O)[nH]c2ccc(Br)cc12	dFosB act 46

Bioassay records deposited in PubChem by Broad Institute.
